One data set has as its system CCD-1095SK. In words: Induction of glycosaminoglycan chains priming in human CCD-1095SK cells using [35S]-Sulfate after 30 mins by beta counting. Format: functional, cell-based. In outline:
(§1)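 Confluent monolayers incubated with xylosides in low-sulfate labeling medium with 2 mM glutamine and 20 µCi/mL [35S]sulfate; xylosides diluted from 20 mM stocks in Me2SO/water 1:1. Medium collected, labeled polyanions captured on DEAE-cellulose, free primed GAG chains separated from PG on Octyl-Sepharose. Ethanol-precipitated, sized by Superose 6 gel-permeation FPLC, radioactivity counted by beta counter.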

Data set [1] is described as follows: Antiproliferative activity against human CCD-1095SK cells after 96 hrs by crystal violet staining method. The data set is classed as cell-based. The settings on record: for GI50 at 96 h: CCD-1095SK cells, read-out: ED50. In outline: (§2)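 Normal breast fibroblasts (CCD-1095Sk) or HCC70 breast carcinoma cells seeded at 5000 cells/well, in MEM or RPMI-1640 with 10% fetal calf serum. After 24 h, switched to serum-free Ham's F-12 with insulin (10 µg/mL) and transferrin (25 µg/mL) plus increasing xyloside concentrations, 96 h total. Fixed in 1% glutaraldehyde, stained with 0.1% crystal violet, lysed in 1% Triton X-100, read at A600. ED50 taken from % of untreated growth.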

Data set [2] concerns HCC70. Description: Antiproliferative activity against human HCC70 cells after 96 hrs by crystal violet staining method. The data set is classed as functional. The conditions noted are these: read-out: ED50 (the source's name). In short, it runs like this: as §2
The subject of data set [3] is HCC70. In words: Induction of glycosaminoglycan chains priming from beta-D-xylopyranoside in human HCC70 cells using [35S]-Sulfate after 30 mins by beta counting. The data set is classed as functional, cell-based. In outline: as §1
The subject of data set [4] is HCC70. Description: Inhibition of endogenous proteoglycans production in human HCC70 cells at 0.1 mM. Format: functional.
For data set [5], the system named is HCC70. In words: Inhibition of glycosaminoglycan chains priming from beta-D-xylopyranoside in human HCC70 cells at 0.1 mM. Format: functional.

Molecules are shown by their SMILES. Active and inactive are the calls of the source. The rule behind the calls is not given here.

Take `O[C@H]1[C@H](Oc2ccc3ccccc3c2)OC[C@@H](O)[C@@H]1F`: the result in the data set on CCD-1095SK and with HCC70 [3] was inactive. Moreover, the GI50 at 96 h in data set [1] was determined as 72 µM. Also, the EC50 in the data set with HCC70 [2] (Homo sapiens, HCC70, 96 h) was determined as 94 µM.

Consider `O[C@@H]1[C@@H](O)[C@H](Oc2ccc3ccccc3c2)OC[C@@H]1O`, for which the outcome in the data set on CCD-1095SK and with HCC70 [3] was inactive. Moreover, the GI50 at 96 h in data set [1] amounted to 48 µM. In addition, the EC50 in the data set on HCC70 [2] (Homo sapiens, HCC70, 96 h) was found to be 371 µM.

Turning to `O[C@@H]1[C@@H](O)[C@H](Oc2ccc3ccccc3c2)OC[C@H]1O` (stereo in doubt; 1b), the outcome in the data set on CCD-1095SK and with HCC70 [3] was Active. In addition, the GI50 in data set [1] (ccd-1095sk, 96 h, read-out: ED50 (the source's name)) amounted to 243 µM. The EC50 in the data set with HCC70 [2] came out at 91 µM.

`O[C@@H]1CO[C@@H](Oc2ccc3ccccc3c2)[C@H](O)C1`: the outcome in the data set with CCD-1095SK and in the data set with HCC70 [3] was inactive. The GI50 at 96 h in data set [1] was 79 µM. Besides, the EC50 in the data set on HCC70 [2] (Homo sapiens, HCC70, 96 h) is 179 µM.

For the molecule `O[C@@H]1[C@@H](F)[C@H](Oc2ccc3ccccc3c2)OC[C@H]1O`, the outcome in the data set with CCD-1095SK and with HCC70 [3] was inactive. Besides, the GI50 at 96 h in data set [1] is 12 µM. The EC50 in the data set with HCC70 [2] (Homo sapiens, HCC70, 96 h) came to 22 µM.

As for `CO[C@@H]1[C@@H](O)[C@H](Oc2ccc3ccccc3c2)OC[C@H]1O`, the result with CCD-1095SK and in the data set with HCC70 [3] was inactive. Further, the GI50 at 96 h in data set [1] was 17 µM. Also, the EC50 in the data set on HCC70 [2] (Homo sapiens, HCC70, 96 h) was 145 µM.

With `Oc1ccc2cc(O[C@@H]3OC[C@@H](O)[C@H](O)[C@H]3O)ccc2c1`, the outcome in the data set with CCD-1095SK and with HCC70 [3] was Active.

On to `O[C@H]1[C@H](Oc2ccc3ccccc3c2)OCC[C@@H]1O`, for which the outcome with CCD-1095SK and with HCC70 [3] was inactive. In addition, in data set [1], the GI50 at 96 h stood at 285 µM. This molecule had an inhibition at 100 µM in the data set on HCC70 [4] of 24%. Moreover, the EC50 in the data set with HCC70 [2] (Homo sapiens, HCC70, 96 h) was 284 µM.

On to `O[C@@H]1[C@@H](O)[C@H](Oc2ccc3ccccc3c2)OC[C@H]1F`, for which the result with CCD-1095SK and with HCC70 [3] was inactive. In data set [1], the GI50 at 96 h was found to be 32 µM. Also, the inhibition at 100 µM with HCC70 [4] came to 33%; in the data set on HCC70 [5] it was 23%. Further, the EC50 in the data set on HCC70 [2] (Homo sapiens, HCC70, 96 h) was found to be 37 µM.

For `O[C@H]1[C@H](Oc2ccc3ccccc3c2)OC[C@@H](O)[C@H]1O`, the result in the data set on CCD-1095SK and in the data set on HCC70 [3] was inactive. The GI50 at 96 h in data set [1] was determined as 182 µM. The EC50 with HCC70 [2] (Homo sapiens, HCC70, 96 h) was 178 µM.

For `CO[C@@H]1CO[C@@H](Oc2ccc3ccccc3c2)[C@H](O)[C@H]1O`, the result in the data set on CCD-1095SK and with HCC70 [3] was inactive. In data set [1], the GI50 at 96 h came out at 93 µM. Further, the EC50 with HCC70 [2] (Homo sapiens, HCC70, 96 h) stood at 135 µM.

For the molecule `CO[C@H]1[C@H](Oc2ccc3ccccc3c2)OC[C@@H](O)[C@@H]1O`, the outcome in the data set with CCD-1095SK and in the data set with HCC70 [3] was inactive. In data set [1], the GI50 at 96 h was 55 µM. The EC50 in the data set with HCC70 [2] (Homo sapiens, HCC70, 96 h) amounted to 127 µM.

Turning to `O[C@@H]1CO[C@@H](Oc2ccc3ccccc3c2)C[C@H]1O`, the result in the data set with CCD-1095SK and in the data set with HCC70 [3] was inactive. Further, the GI50 at 96 h in data set [1] was 19 µM. Moreover, the EC50 in the data set with HCC70 [2] (Homo sapiens, HCC70, 96 h) turned out to be 228 µM.

The values are drawn from ChEMBL document CHEMBL1800020, “Synthesis, conformation and biology of naphthoxylosides” (Bioorg Med Chem, 2011).
